In PMC5437736 (Molecular Therapy. Methods & Clinical Development, 2017):
Non-standard residues stand in square brackets, D forms with d. No end group written: not given here. Dmt = Cc1cc(O)cc(C)c1C[C@H](N)C(=O)O; Orn = NCCC[C@H](N)C(=O)O

Columns and labels:
Dynamic light scattering = type: physicochemical; conditions: MilliQ H2O or cell culture media, 5 μM
In short: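 Test compound dissolved either in DMEM with 10% FBS or in MilliQ water adjusted to pH 7.4. Dynamic light scattering gave hydrodynamic mean diameter and zeta potential. Data plotted as size distribution by intensity.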

[1] = system: mitochondrial membrane potential in HeLa 705 cells; assay: Mitochondrial membrane potential; type: cell-based, human; conditions: 5 μM peptide 24 hr, TMRE fluorescence, n = 3; for mitochondrial membrane potential (Δψm) with H2O2 (oxidative stress): H2O2 200 μM for 2 hr
In short: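 HeLa 705 cells seeded 24 hr ahead and treated 24 hr with peptide. In the stress arm, a 2 hr H2O2 exposure preceded the 24 hr incubation at 37°C, 5% CO2. TMRE added at 400 nM final for 30 min in the dark, then PBS wash and 0.2% BSA in PBS. Read at ex 549/em 575 nm, as percent of untreated cells or untreated + H2O2. FCCP and H2O2 served as controls. Mean ± SD of three experiments; one-way ANOVA.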

[2] = system: mitochondrial superoxide in HeLa 705 cells; assay: Superoxide anion scavenging assay; type: cell-based, human; conditions: 5 μM, 24 hr, MitoSOX fluorescence, mean of three experiments
In short: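 HeLa 705 cells seeded at 7 × 10³ per well, recovered 24 hr, then exposed to peptide for 24 hr. MitoSOX Red working solution in HBSS/Ca/Mg added for 10 min at 37°C, 5% CO2, in the dark. Cells washed with 0.2% BSA in PBS and read at ex 510/em 580 nm. Signal normalised to antimycin A-treated cells or to a reference peptide. Mean ± SD of three experiments.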

HeLa 705 cells [3] = assay: Fluorescence microscopy, cellular uptake and localization; type: cell-based, human; conditions: carboxyfluorescein-labelled peptide 5 μM, 4 hr, 200 nM TMRE
In short: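 HeLa 705 cells given carboxyfluorescein-labelled peptides for 4 hr; untreated cells got fresh medium in parallel. Mitochondria stained with 200 nM TMRE (20 min at 37°C per methods; added 30 min pre-imaging per legend) and nuclei with Hoechst 33342 (10 min). Inverted fluorescence microscope with 10×/40× dry and 63× oil objectives, held at 36 ± 1°C. Excitation/emission: Hoechst 346/497 nm, FAM 494/519 nm, TMRE 535/575 nm.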

cells = conditions: 1-hr treatment with 1 mM of GSH; cited from earlier work
HeLa 705 cells [4] = assay: Subcellular uptake by spectrofluorometry after isolation of mitochondria; type: cell-based, human; conditions: 5 μM, 24 hr; for compartment of main accumulation: membranes, cytosol, mitochondria fractions
In short: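 HeLa 705 cells grown in flasks for 24 hr, treated 24 hr with fluorescein-labelled peptide, then scraped at about 90% confluence. Reagent-based kit with differential centrifugation (700 × g 10 min, then 12,000 × g 15 min, 4°C) gave membrane, cytosol and mitochondrial fractions. Fluorescein read at […] and normalised to untreated cells. Mean ± SD of three experiments; one-way ANOVA.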

[5] = Solubility in MilliQ water; type: physicochemical; conditions: compared with unlabelled peptide
HeLa 705 cells [6] = assay: WST-1 cell proliferation/viability assay; type: cell-based, human; conditions: 20% DMSO in complete growth medium, 24 hr, positive control
In short: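 Cells seeded at 7 × 10³ per well 24 hr ahead, then exposed 24 hr to peptide at several concentrations in complete medium. WST-1 added at 1:10 final dilution after 20 hr and incubated 4 hr. Plate shaken 1 min; formazan read at 450 nm against 650 nm reference. Controls: 20% DMSO (v/v) for 24 hr and H2O2 at two levels. Mean of at least three experiments with SD.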

[7] = read-out: EC50 of the hydroxyl radical scavenging reaction; cited from earlier work
different cell lines = conditions: high concentration (100 μM); cited from earlier work

In the case of “[dR][Dmt][Orn]FY(Me)ECG-NH2 (N-terminus assumed; SMILES COc1ccc(C[C@H](NC(=O)[C@H](Cc2ccccc2)NC(=O)[C@H](CCCN)NC(=O)[C@H](Cc2c(C)cc(O)cc2C)NC(=O)[C@H](N)CCCNC(=N)N)C(=O)N[C@@H](CCC(=O)O)C(=O)N[C@@H](CS)C(=O)NCC(N)=O)cc1) [mtgCPP]”, the “aggregation (from DLS size)” value (Dynamic light scattering) is reported as “forming aggregates”, the “mitochondrial membrane potential (Δψm) with H2O2 (oxidative stress)” value [1] is reported as “close to the healthy situation” and the “improvement of superoxide anion scavenging ability compared with UPF25” value [2] is reported as 3 fold. The “improvement of superoxide anion scavenging ability compared with mtCPP1” value [2] was 2 fold and the “mitochondrial localization (merge with TMRE)” value (HeLa 705 cells [3]) was “partially targets the mitochondria”.
In the case of glutathione [GSH], the “uptake of GSH in cells” value (cells) is given as “≈ 1.5 μM”.
With FAM-D-Arg-Dmt-Orn-Phe-NH2 [FAM-mtCPP1] the “increase in cytosol fraction between FAM-UPF25 and FAM-mtCPP1” value (HeLa 705 cells [4]; carboxyfluorescein F.I., direction not given) was 2 fold and the “effect of the carboxyfluorescein moiety on solubility” value (“effect … on solubility” below) [5] was “did not decrease the solubility”.
With FAM-Tyr(Me)-Glu-Cys-Gly-NH2 [FAM-UPF25] the “compartment of main accumulation” value (HeLa 705 cells [4]) was “mainly accumulates in membranes” and the “effect … on solubility” value [5] was “slightly decreased”.
With `C[S+](C)[O-]` [DMSO] the cell viability (HeLa 705 cells [6]) was “approximately 20%”.
For “Y(Me)ECG-NH2 (N-terminus assumed; SMILES COc1ccc(C[C@H](N)C(=O)N[C@@H](CCC(=O)O)C(=O)N[C@@H](CS)C(=O)NCC(N)=O)cc1) [UPF25]”, the EC50 [7] is given as ~30 nM, the “mitochondrial membrane potential (Δψm) without H2O2” value [1] is given as “decreased” and the “mitochondrial membrane potential (Δψm) with H2O2 (oxidative stress)” value [1] is given as “partially rescue”. The “effect on viability of different cell lines” value (different cell lines) was “did not affect the viability”.
In the case of “FAM-D-Arg-Dmt-Orn-Phe-Tyr(Me)-Glu-Cys-Gly-NH2 [FAM-mtgCPP]”, the “presence in membranes fraction” value (HeLa 705 cells [4]; carboxyfluorescein F.I.) is reported as “same extent as FAM-mtCPP1”, the “compartment of main accumulation” value (HeLa 705 cells [4]) is reported as “mainly accumulated in the mitochondria” and the “effect … on solubility” value [5] is reported as “did not decrease the solubility”.
